Reference: ChEMBL document CHEMBL1127053, “3,4-Dimethyl-4-(3-hydroxyphenyl)piperidines: opioid antagonists with potent anorectant activity” (J Med Chem, 1993)

Key:
[1] = target: Kappa-type opioid receptor (Mus musculus) (UniProt P33534); assay: Antagonist activity towards U50 488 induced kappa opioid receptor by mouse writhing assay at 2.5 mg/kg subcutaneously; format: functional, organism-based; parameters: dose 2.5 mg/kg
Procedure, shortened: (§1)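 Mouse acetic acid writhing: 0.6% acetic acid ip, writhes counted for 10 min starting 5 min after injection. 5 mice/point, ≥5 doses varied 2-fold, each mouse used once. AD50 = antagonist dose reducing agonist-induced writhing inhibition to 50%.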

[2] = target: Kappa-type opioid receptor (Rattus norvegicus) (UniProt P34975); assay: Antagonism of bremazocine induced kappa receptor diuresis in rats at a concentration of 0.08 mg/kg subcutaneously; format: functional, organism-based; parameters: dose 0.08 mg/kg
Chain of Kappa-type opioid receptor (Rattus norvegicus) (P34975 whole entry): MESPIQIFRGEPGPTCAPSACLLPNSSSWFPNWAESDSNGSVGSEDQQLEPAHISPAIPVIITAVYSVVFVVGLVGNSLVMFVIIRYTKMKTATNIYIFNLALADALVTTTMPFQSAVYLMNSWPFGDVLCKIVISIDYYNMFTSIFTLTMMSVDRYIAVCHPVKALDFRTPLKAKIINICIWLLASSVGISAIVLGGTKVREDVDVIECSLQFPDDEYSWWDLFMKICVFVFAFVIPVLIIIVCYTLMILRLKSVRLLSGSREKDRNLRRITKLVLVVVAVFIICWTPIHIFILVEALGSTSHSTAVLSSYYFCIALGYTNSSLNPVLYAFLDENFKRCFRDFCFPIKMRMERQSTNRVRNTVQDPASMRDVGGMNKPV
Procedure, shortened: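 Male Long-Evans hooded rats (350-500 g), reused no more than twice weekly. Bremazocine 0.08 mg/kg sc, test antagonist sc on the opposite side without delay. Rats housed in metabolism cages; urine volume recorded at 2 and 5 h. 3 rats/dose, doses varied 2-fold. AD50 = dose reducing cumulative 5-h induced urination by 50%.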

[3] = target: Mu-type opioid receptor (Mus musculus) (UniProt P42866); assay: Antagonistic activity towards morphine induced mu-opioid receptor by mouse writhing assay at 1.25 mg/kg subcutaneously; format: functional, organism-based; parameters: dose 1.25 mg/kg
Chain of Mu-type opioid receptor (Mus musculus) (P42866 whole entry): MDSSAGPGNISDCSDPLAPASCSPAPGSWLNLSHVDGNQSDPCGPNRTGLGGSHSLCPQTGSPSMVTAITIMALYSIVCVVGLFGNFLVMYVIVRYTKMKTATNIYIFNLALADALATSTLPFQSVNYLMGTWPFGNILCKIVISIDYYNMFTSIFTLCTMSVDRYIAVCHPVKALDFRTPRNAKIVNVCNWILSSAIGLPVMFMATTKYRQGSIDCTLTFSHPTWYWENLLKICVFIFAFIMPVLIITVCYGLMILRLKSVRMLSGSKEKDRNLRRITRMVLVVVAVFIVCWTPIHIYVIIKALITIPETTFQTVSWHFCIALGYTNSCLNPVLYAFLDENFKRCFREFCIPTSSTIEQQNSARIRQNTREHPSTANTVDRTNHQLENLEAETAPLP
Procedure, shortened: as §1, with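 “injection. Agonist (morphine 1.25 mg/kg or U50,488 2.5 mg/kg) and antagonist given sc 20 min before acid.” for “injection.”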

Rattus norvegicus = assay: Tested for concentration required to reduce the food consumption by 20 % subcutaneously; format: functional
Procedure, shortened: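 Obese Zucker rats, 3-4 months old, trained to eat only 8 am-4 pm. Groups of 4 (2 male, 2 female), with one saline control group daily. Compound in saline with 10% DMSO, given sc on 3 consecutive days, typical doses 5.0-0.08 mg/kg (0.02-20 in some cases). Intake measured over the first 4 h. ED20 from regression of the linear portion of the dose-response curve.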

[4] = target: Kappa-type opioid receptor (Cavia porcellus, UniProt P41144); assay: Binding affinity towards kappa opioid receptor by displacement of [3H]EKC in guinea pig cortical tissue
Chain of Kappa-type opioid receptor (P41144 whole entry): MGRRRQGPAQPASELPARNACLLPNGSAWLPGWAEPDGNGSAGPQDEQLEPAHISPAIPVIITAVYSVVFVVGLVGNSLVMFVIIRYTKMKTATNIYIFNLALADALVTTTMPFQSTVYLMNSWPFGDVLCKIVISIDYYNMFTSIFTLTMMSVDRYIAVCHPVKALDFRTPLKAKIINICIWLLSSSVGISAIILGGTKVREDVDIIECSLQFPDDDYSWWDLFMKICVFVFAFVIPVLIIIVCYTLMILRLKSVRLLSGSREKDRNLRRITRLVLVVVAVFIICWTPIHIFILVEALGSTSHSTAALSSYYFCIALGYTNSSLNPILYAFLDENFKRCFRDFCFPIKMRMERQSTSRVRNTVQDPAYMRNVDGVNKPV
Procedure, shortened: (§2)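 Radioligand displacement. Kappa: [3H]EKC, guinea pig cortex, with fentanyl and DADL added to block mu/delta binding. Delta: [3H]DADL, rat brain homogenate.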

Mu-type opioid receptor = Mu-type opioid receptor (Rattus norvegicus, UniProt P33535); assay: Binding affinity towards mu-opioid receptor by the displacement of [3H]Nal in rat brain homogenates; format: tissue-based
Chain of Mu-type opioid receptor (P33535 whole entry): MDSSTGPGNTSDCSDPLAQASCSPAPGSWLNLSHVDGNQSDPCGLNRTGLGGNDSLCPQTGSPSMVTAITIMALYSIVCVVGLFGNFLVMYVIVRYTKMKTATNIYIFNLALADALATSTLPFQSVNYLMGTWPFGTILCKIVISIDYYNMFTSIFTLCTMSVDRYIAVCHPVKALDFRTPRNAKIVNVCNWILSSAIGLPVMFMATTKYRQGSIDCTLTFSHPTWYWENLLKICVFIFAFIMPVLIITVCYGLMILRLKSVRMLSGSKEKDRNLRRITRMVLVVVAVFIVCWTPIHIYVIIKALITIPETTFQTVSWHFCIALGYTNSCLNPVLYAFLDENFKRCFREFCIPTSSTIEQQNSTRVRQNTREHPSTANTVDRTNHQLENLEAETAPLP

[5] = target: Delta-type opioid receptor (Rattus norvegicus, UniProt P33533); assay: Binding affinity towards delta-opioid receptor by displacement of [3H]DADL in rat brain homogenates; format: tissue-based; procedure, shortened: as §2
Chain of Delta-type opioid receptor (P33533 whole entry): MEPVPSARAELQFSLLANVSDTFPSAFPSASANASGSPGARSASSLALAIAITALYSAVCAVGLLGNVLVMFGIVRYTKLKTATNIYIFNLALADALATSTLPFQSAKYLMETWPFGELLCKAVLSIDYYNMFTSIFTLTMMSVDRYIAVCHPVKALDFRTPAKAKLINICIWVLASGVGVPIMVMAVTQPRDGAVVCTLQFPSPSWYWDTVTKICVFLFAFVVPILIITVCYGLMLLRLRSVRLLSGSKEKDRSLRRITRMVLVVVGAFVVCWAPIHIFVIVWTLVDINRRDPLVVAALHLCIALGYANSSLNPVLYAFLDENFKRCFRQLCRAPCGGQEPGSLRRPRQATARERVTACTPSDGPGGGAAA

[6] = target: Kappa-type opioid receptor (Cavia porcellus) (UniProt P41144); assay: Binding affinity towards kappa-opioid receptor by displacement of [3H]EKC in guinea pig cortical tissue at 10 nM
Chain of Kappa-type opioid receptor (Cavia porcellus) (P41144 whole entry): as the sequence (P41144 whole entry) above
Procedure, shortened: (§3)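 [3H]EKC binding to guinea pig cortical tissue, with fentanyl and DADL present to block mu and delta sites. Percent displacement measured at 10 and 100 nM test compound, run in triplicate.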

[7] = target: Kappa-type opioid receptor (Cavia porcellus) (UniProt P41144); assay: Binding affinity towards kappa-opioid receptor by displacement of [3H]EKC in guinea pig cortical tissue at 100 nM; procedure, shortened: as §3
[8] = Rattus norvegicus, sc, read-out: ED50

Chain of Kappa-type opioid receptor (Mus musculus) (P33534 whole entry): as the sequence (P34975 whole entry) above, with E11D, A17S, P51S, V308A counted along it

**Q.** For `CC(C)CCCCN1CC[C@@](C)(c2cccc(O)c2)[C@@H](C)C1` (stereo in doubt; 39), which AD50 [1] is on record?
**A.** The AD50 was 0.22 mg/kg.

**Q.** And the AD50 [2]?
**A.** Its AD50 is 1.31 mg/kg.

**Q.** And the AD50 [3]?
**A.** Its AD50 is 0.08 mg/kg.

**Q.** With `C[C@@H]1CN(CCCc2cccs2)CC[C@]1(C)c1cccc(O)c1` as the compound, how does the AD50 [1] read?
**A.** The AD50 was 0.65 mg/kg.

**Q.** And the AD50 [2]?
**A.** The AD50 was 1.66 mg/kg.

**Q.** What about the AD50 [3] of the same compound?
**A.** Its AD50 is 0.24 mg/kg.

**Q.** What about the ED50 (Rattus norvegicus; [8]) of the same compound?
**A.** Its ED50 is 0.4 mg/kg.

**Q.** Which results are given for `CC(C)CCCCN1CC[C@@](C)(c2cccc(O)c2)[C@@H](C)C1` (stereo in doubt; 21)?
**A.** AD50 [1]: 0.24 mg/kg; AD50 [2]: 0.39 mg/kg; AD50 [3]: 0.58 mg/kg

**Q.** For `C[C@H]1CN(CCCc2ccccc2)CC[C@@]1(C)c1cccc(O)c1`, which AD50 [1] is on record?
**A.** Its AD50 is 5.3 mg/kg.

**Q.** And the ED50 (Rattus norvegicus; [8])?
**A.** Its ED50 is 1.3 mg/kg.

**Q.** For `C[C@H]1CN(CCCC2CCCC2)CC[C@@]1(C)c1cccc(O)c1`, which Ki [4] is on record?
**A.** Its Ki is 3.4 nM.

**Q.** What about the AD50 [1] of the same compound?
**A.** The AD50 was 0.13 mg/kg.

**Q.** And the AD50 [2]?
**A.** Its AD50 is 0.79 mg/kg.

**Q.** And the AD50 [3]?
**A.** The AD50 was 0.12 mg/kg.

**Q.** What about the Ki (Mu-type opioid receptor) of the same compound?
**A.** Its Ki is 0.37 nM.

**Q.** What about the ED50 (Rattus norvegicus; [8]) of the same compound?
**A.** The ED50 was 1.2 mg/kg.

**Q.** Which AD50 [2] does the source give for `C[C@H]1CN(CCCc2cccs2)CC[C@@]1(C)c1cccc(O)c1` (stereo in doubt; 29) here?
**A.** Its AD50 is 1 mg/kg.

**Q.** And the AD50 [3]?
**A.** The AD50 was 0.22 mg/kg.

**Q.** Which results are given for `CC(C)CCCCN1CC[C@](C)(c2cccc(O)c2)[C@H](C)C1`?
**A.** Ki [4]: 3.04 nM; AD50 [1]: 0.89 mg/kg; AD50 [2]: 4.75 mg/kg; AD50 [3]: 0.35 mg/kg; Ki (Mu-type opioid receptor): 1.36 nM; ED50 (Rattus norvegicus; [8]): 0.14 mg/kg

**Q.** Which Ki [4] does the source give for `C=C1CC[C@@]2(O)[C@H]3Cc4ccc(O)c5c4[C@@]2(CCN3CC2CC2)[C@H]1O5` here?
**A.** Its Ki is 2 nM.

**Q.** And the AD50 [1]?
**A.** The AD50 was 0.14 mg/kg.

**Q.** And the AD50 [2]?
**A.** The AD50 was 0.99 mg/kg.

**Q.** And the Ki [5]?
**A.** Its Ki is 3.4 nM.

**Q.** What about the AD50 [3] of the same compound?
**A.** Its AD50 is 0.02 mg/kg.

**Q.** What about the Ki (Mu-type opioid receptor) of the same compound?
**A.** Its Ki is 0.29 nM.

**Q.** And the ED50 (Rattus norvegicus; [8])?
**A.** The ED50 was 1.5 mg/kg.

**Q.** With `C[C@H]1CN(CCC(O)c2cccs2)CC[C@@]1(C)c1cccc(O)c1` (stereo partly drawn) as the compound, how does the ED50 (Rattus norvegicus; [8]) read?
**A.** The ED50 was 0.07 mg/kg.

**Q.** `C[C@H]1CN(CCCc2cccs2)CC[C@@]1(C)c1cccc(O)c1` (stereo in doubt; 41) was tested. Which AD50 [2] did it give?
**A.** Its AD50 is 1.18 mg/kg.

**Q.** What does the source list for `CC(C)C(O)CCN1CC[C@@](C)(c2cccc(O)c2)[C@@H](C)C1` (stereo partly drawn)?
**A.** Ki [4]: 6.9 nM; AD50 [1]: 0.35 mg/kg; AD50 [2]: 0.17 mg/kg; AD50 [3]: 0.14 mg/kg; Ki (Mu-type opioid receptor): 2.6 nM; ED50 (Rattus norvegicus; [8]): 0.65 mg/kg

**Q.** For `CCCCCCN1CC[C@@](C)(c2cccc(O)c2)[C@@H](C)C1` (stereo in doubt; 37), which Ki (Mu-type opioid receptor) is on record?
**A.** The Ki was 1.1 nM.

**Q.** What about the ED50 (Rattus norvegicus) of the same compound?
**A.** Its ED50 is 0.19 mg/kg.

**Q.** Which Ki [4] does the source give for `CC(C)CCCN1CC[C@@](C)(c2cccc(O)c2)[C@@H](C)C1` here?
**A.** The Ki was 9.6 nM.

**Q.** And the AD50 [1]?
**A.** Its AD50 is 0.073 mg/kg.

**Q.** What about the AD50 [2] of the same compound?
**A.** Its AD50 is 0.39 mg/kg.

**Q.** And the AD50 [3]?
**A.** The AD50 was 0.11 mg/kg.

**Q.** And the Ki (Mu-type opioid receptor)?
**A.** Its Ki is 0.29 nM.

**Q.** And the ED50 (Rattus norvegicus; [8])?
**A.** Its ED50 is 2.1 mg/kg.

**Q.** Which results are given for `CCCCCCN1CC[C@](C)(c2cccc(O)c2)[C@H](C)C1`?
**A.** AD50 [1]: 0.29 mg/kg; AD50 [2]: 1.34 mg/kg; AD50 [3]: 0.21 mg/kg; Ki (Mu-type opioid receptor): 5.61 nM; ED50 (Rattus norvegicus; [8]): 1.17 mg/kg

**Q.** For `C=C(C)CCCN1CC[C@@](C)(c2cccc(O)c2)[C@@H](C)C1`, which Ki [4] is on record?
**A.** The Ki was 21 nM.

**Q.** And the AD50 [1]?
**A.** The AD50 was 0.095 mg/kg.

**Q.** What about the AD50 [2] of the same compound?
**A.** The AD50 was 0.39 mg/kg.

**Q.** What about the AD50 [3] of the same compound?
**A.** Its AD50 is 0.077 mg/kg.

**Q.** What about the Ki (Mu-type opioid receptor) of the same compound?
**A.** The Ki was 0.17 nM.

**Q.** What about the ED50 (Rattus norvegicus; [8]) of the same compound?
**A.** Its ED50 is 0.29 mg/kg.

**Q.** How did the ED50 (Rattus norvegicus; [8]) turn out when `C=CCN1CC[C@]23c4c5ccc(O)c4O[C@H]2C(=O)CC[C@@]3(O)[C@H]1C5` [NALOXONE] was run?
**A.** Its ED50 is 1.2 mg/kg.

**Q.** `CCCCCN1CC[C@@](C)(c2cccc(O)c2)[C@@H](C)C1` was tested. Which AD50 [1] did it give?
**A.** The AD50 was 0.6 mg/kg.

**Q.** What about the Displacement [6] of the same compound?
**A.** The Displacement was 44%.

**Q.** And the Displacement [7]?
**A.** The Displacement was 78%.

**Q.** And the ED50 (Rattus norvegicus; [8])?
**A.** The ED50 was 3.8 mg/kg.

**Q.** For `C[C@H]1CN(CCC2CCCC2)CC[C@@]1(C)c1cccc(O)c1`, which Ki [4] is on record?
**A.** Its Ki is 7.2 nM.

**Q.** And the AD50 [1]?
**A.** Its AD50 is 0.22 mg/kg.

**Q.** And the AD50 [2]?
**A.** Its AD50 is 0.67 mg/kg.

**Q.** What about the AD50 [3] of the same compound?
**A.** The AD50 was 0.14 mg/kg.

**Q.** And the Ki (Mu-type opioid receptor)?
**A.** The Ki was 2.3 nM.

**Q.** And the ED50 (Rattus norvegicus; [8])?
**A.** Its ED50 is 0.34 mg/kg.

**Q.** Which Ki [4] does the source give for `C[C@H]1CN(CC2CCCCC2)CC[C@@]1(C)c1cccc(O)c1` here?
**A.** The Ki was 29 nM.

**Q.** And the AD50 [1]?
**A.** The AD50 was 0.47 mg/kg.

**Q.** What about the AD50 [2] of the same compound?
**A.** The AD50 was 4.6 mg/kg.

**Q.** And the AD50 [3]?
**A.** Its AD50 is 1.1 mg/kg.

**Q.** And the Ki (Mu-type opioid receptor)?
**A.** The Ki was 17 nM.

**Q.** And the ED50 (Rattus norvegicus; [8])?
**A.** Its ED50 is greater than 20 mg/kg.

**Q.** Which results are given for `CCCCCCCN1CC[C@@](C)(c2cccc(O)c2)[C@@H](C)C1`?
**A.** AD50 [1]: > 0.64 mg/kg; AD50 [2]: 3.3 mg/kg; AD50 [3]: 0.21 mg/kg; Displacement [6]: 57%; Displacement [7]: 87%; ED50 (Rattus norvegicus; [8]): 0.4 mg/kg
